# Results collected from several papers.
# Each line is one published result; the experiments were not run side by side.
# Matrix: plasma
SMILES,host,route,dose,notes,Cmax
CC(C)(C(=O)N1CCOc2c(C#N)cncc2C1)C(F)F,human,oral,20 mg,"multiple doses, once daily",250 ng/mL
Cc1ccc(C(=O)N(CCCN)[C@@H](c2oc3cc(Cl)ccc3c(=O)c2Cc2ccccc2)C(C)C)cc1,human,intravenous,2 mg/m²,"single dose, patients, infusion",233 ng/mL
O=C(Nc1c(Cl)cncc1Cl)c1ccc(OC(F)F)c(OCC2CC2)c1,human,oral,0.5 mg,"single dose, fasted",12.5 ng/mL
Cn1c(=O)oc2ccc(-c3ccc(C[C@@H](C#N)NC(=O)[C@@H]4CNCCCO4)cc3)cc21,male human,oral,65 mg,"single dose, healthy volunteers",1360 nM
CO[C@H]1CC[C@H](N2C(=O)CNc3ncc(-c4ccc(C(C)(C)O)nc4)nc32)CC1,human,oral,15 mg,"multiple doses, patients",92 ng/mL
CC(C)n1cc(C#N)c2cc(-n3cc(C(=O)O)cn3)ccc21,human,oral,10 mg,"single dose, fasted, healthy volunteers",313 ng/mL
COc1ccc(-n2nc(C(N)=O)c3c2C(=O)N(c2ccc(N4CCCCC4=O)cc2)CC3)cc1,human,oral,10 mg,healthy volunteers,261 ng/mL
CC(C)(O)c1ccccc1-c1ccc2[nH]c(/C=C/c3ccc(C(F)(F)F)cc3)nc2c1,male human,oral,30 mg,"single dose, fasted, healthy volunteers",91.8 ng/mL
O=C(NO)c1ccc(CN(c2cnccn2)c2cnccn2)cc1,human,oral,800 mg,"multiple doses, twice daily, patients",1270 ng/mL
CNCc1ccc(-c2[nH]c3cc(F)cc4c3c2CCNC4=O)cc1,human,oral,600 mg twice daily,"multiple doses, steady state",8190 nM
C[C@@]1(c2cc(NC(=O)c3ccc(C#N)cn3)ccc2F)C=CSC(N)=N1,male human,oral,1 mg,single dose,6.72 ng/mL
COCCOc1cnc2ccn([C@H](C)c3nnc4c(F)cc(-c5cnn(C)c5)cn34)c(=O)c2c1,human,oral,300 mg,"multiple doses, once daily, patients",4140 ng/mL
CCO[C@H]1CCN(Cc2c(OC)cc(C)c3[nH]ccc23)[C@H](c2ccc(C(=O)O)cc2)C1,human,oral,25 mg,"multiple doses, twice daily, patients",1450 ng/mL
COc1cc(C(=O)NC2CCN(C)CC2)c(F)cc1Nc1ncc(C(F)(F)F)c(Oc2cccc3c2C(=O)N(C)C3)n1,human,oral,100 mg,"single dose, patients",1320 nM
Cn1cc(-c2ccc(S(=O)(=O)[C@@H]3C[C@@H](C(=O)NC4(C#N)CC4)N(C(=O)C4(C(F)(F)F)CC4)C3)c(C(F)(F)F)c2)cn1,human,oral,3 mg,"single dose, fasted, healthy volunteers",20.8 ng/mL
CCc1nc2c(C)cc(N3CCN(CC(=O)N4CC(O)C4)CC3)cn2c1N(C)c1nc(-c2ccc(F)cc2)c(C#N)s1,human,oral,150 mg,"single dose, fed, healthy volunteers",1400 ng/mL
CCCCC1=NC2(CCCC2)C(=O)N1Cc1ccc(-c2ccccc2S(=O)(=O)Nc2noc(C)c2C)c(COCC)c1,human,oral,800 mg,"single dose, fasted, healthy volunteers",7650 ng/mL
C#Cc1cccc(Nc2ncnc3cc(OCCOC)c(OCCOC)cc23)c1,human,oral,50 mg,patients,1170 nM
O=C(/C=C/c1cccc(S(=O)(=O)Nc2ccccc2)c1)NO,human,intravenous,1800 mg/m²,patients,76800 ng/mL
